Shown are actives, neighbours in structure and some others; about 4.9% of the full set was active somewhere.
CHT block = inhibitors of human choline transporter CHT. 0.86% of 310,000 active. B-score at 10 µM. High affinity choline transporter 1 (Homo sapiens), Q9GZV3. CHT-expressing cells, membrane potential dye, choline response; active compounds read low. AID 488975, 2010;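 active means B-score over 3 SD under the library average, and starting fluorescence ratio not unusually high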;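 further: choline stimulus applied at its EC90 after an EC20 pre-addition; B-score computed on integrated fluorescence ratio after choline addition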
HSF-1 act = HSF-1 activators, primary screen, NIH3T3-HGL cells, MG132 stress, luminescence, single point | NIH3T3-HGL HSF-1 luciferase reporter, 8 h; 100% = twice DMSO control signal | activation, % at 9 µM | 1.7% of 300,000 active;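 active means mean replicate activation of at least 50% with a set share of replicates each reaching 50%; inconclusive means only one of those two conditions met; inactive means mean below 50% and too few replicates reaching it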
HSF1 inhib = HSF1 inhibitors in luciferase reporter cells, primary screen, cell-based, NIH3T3, luminescence | NIH3T3-HGL HSE-luciferase, MG132-induced, luminescence 8 h; active compounds read low | activity change, negative = inhibition, % at 7.5 µM (by protocol) | 0.77% of 300,000 active;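 active means more than half of replicate wells show activity change below -50%, luminescence cut by over half; inconclusive means some wells, but at most half, below -50%; inactive means no replicate well below -50%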;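 further: luciferase reports HSF-1 transcriptional activity via heat shock element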
PHOSPHO1 inh = PubChem AID 1565; Phosphoethanolamine/phosphocholine phosphatase (Homo sapiens), Q8TCT1; recombinant PHOSPHO1, absorbance phosphatase assay; inhibition, % at 13.3 µM; 1.1% of 290,000 active; in the data active means inhibition above about 60%
Target sequence (Q8TCT1 whole entry, looked up): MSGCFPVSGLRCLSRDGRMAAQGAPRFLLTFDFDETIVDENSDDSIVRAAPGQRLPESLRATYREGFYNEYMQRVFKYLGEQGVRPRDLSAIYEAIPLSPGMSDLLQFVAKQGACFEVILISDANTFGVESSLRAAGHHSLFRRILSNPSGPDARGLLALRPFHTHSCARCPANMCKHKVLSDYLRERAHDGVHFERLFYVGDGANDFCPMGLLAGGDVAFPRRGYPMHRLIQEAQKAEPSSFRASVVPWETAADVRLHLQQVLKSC
CHT allo act = CHT positive allosteric modulators, primary screen, cell-based, membrane potential dye, choline EC20; B-score at 10 µM; CHT-expressing cells; active compounds read high; LV-AA mutant CHT in HEK293 cells; 0.49% of 310,000 active; High affinity choline transporter 1 (Homo sapiens), Q9GZV3;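 active means initial fluorescence not abnormally high and integrated response B-score, plate-corrected, over 3 SD above library mean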
Hep lipid drop = inhibitors of hepatocyte lipid droplet formation, primary screen, imaging, high-throughput imaging, BODIPY stain; inhibition, % at 6.5 µM; AML12 mouse hepatocytes, oleate lipid droplets; 0.4% of 240,000 active;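 active means lipid droplet intensity inhibited by at least 50%, with more than 500 cells counted; inconclusive means wells with under 300 cells, treated as cytotoxic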
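Material – mouse AML12 hepatocyte cell line, fixed after treatment · Compound dosing – one dose, 6.5 µM compound · Times – compound with oleate, overnight · Measured by – Image-based BODIPY and DAPI two-channel analysis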
CHT block conf = CHT inhibitors, confirmation, cell-based, membrane potential dye, duplicate | shares compounds with CHT block | AID 493221, 2011 | CHT-expressing cells, choline membrane potential dye; LV-to-AA substituted CHT, HEK293 cells | 70% of 2,400 active | CHT activity remaining % of control (active compounds read low), % at 10 µM;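 active means choline transporter activity left, mean of duplicates at 10 µM, below buffer-only control mean minus 3 SD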;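 further: depolarization triggered by choline at its EC90 following an EC20 pre-addition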
HEK293 CHT ctr = membrane potential effects in parental HEK293, counter-screen for CHT inhibitor project, cell-based, membrane potential dye; membrane potential ratio readout (active if shifted either direction beyond buffer ±3SD; no single direction) at 10 µM; choline response; active = decrease or increase beyond buffer ±3SD; shares compounds with CHT block; 4% of 2,400 active; AID 493222, 2011;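 further: parental cells lack the transporter so any hit is non-specific; ratio is peak minus trough fluorescence over baseline after EC90 choline challenge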
A number is an active result; 0 = inactive; ? = inconclusive; - = no result given.

SMILES	CHT block	HSF-1 act	HSF1 inhib	PHOSPHO1 inh	CHT allo act	Hep lipid drop	CHT block conf	HEK293 CHT ctr
CC(C)c1ccc(/C=C(\NC(=O)c2ccccc2)C(=O)NCCCn2ccnc2)cc1	-8.2	59	0	0	0	0	23%	0
COc1ccc(OCc2cc(-c3ccc(Cl)cc3)no2)cc1	0	0	0	0	0	0	-	-
CCN1CCC(Nc2ccnc3cc(Cl)ccc23)CC1	-6.57	0	0	0	0	0	0	4.18
COc1ccc(C2C(C#N)=C(N)Oc3cc(N)ccc32)cc1 (configuration not stated)	0	0	0	0	0	0	-	-
CC(C)(C)c1cc(C(F)(F)F)nc(SCCCNC(=O)c2ccco2)n1	-5.5	0	0	0	0	0	0	0
CCN1CCc2nc3sc(C(=O)N4CCc5ccccc5C4)c(N)c3cc2C1	0	0	0	0	0	0	-	-
COc1ccc(CC(=O)NCc2ccc3c(c2)OCO3)cc1	0	0	0	0	0	0	-	-
Cn1cnc(S(=O)(=O)N2CCN(c3cccc(C(F)(F)F)c3)CC2)c1	0	0	0	0	0	0	-	-
Cc1nnc(NC(=O)Nc2cccc(Cl)c2)s1	0	0	0	0	0	0	-	-
Cc1c(NCc2cc(Cl)cc(Cl)c2O)c(=O)n(-c2ccccc2)n1C	-5	0	0	0	0	0	0	0
Cc1ccc(S(=O)(=O)Nc2cc(C(=O)NCCN3CCCC3)ccc2N2CCCCC2)cc1	-8.6	0	0	0	0	-	23%	3.8
O=C(NCC(=O)N1CC=C(c2ccccc2)CC1)c1ccccc1Br	0	0	0	0	0	0	-	-
CC1=NN(c2ccccc2)C(=O)/C1=C/c1ccc(-c2ccc(C)c(C(=O)O)c2)o1	-6.2	0	0	-	0	-	42%	0
Oc1ccc2ccccc2c1C=Nc1ccc(Cl)cn1	0	0	0	0	0	0	-	-
O=C(NC1CCCCC1)c1ccc(OC2CCN(Cc3ccccn3)CC2)cc1	-13	0	0	0	0	0	-6.3%	0
O=C1c2cccc3c(Nc4ccccc4Cl)c([N+](=O)[O-])cc(c23)C(=O)N1CCO	-5.5	0	0	0	0	-	71%	0
Cn1c(SCc2nc3ccccc3s2)nnc1-c1cccs1	-5.1	0	0	0	0	-	56%	0
CCCCn1c(NC(C)CC)nc2c1c(=O)[nH]c(=O)n2C (configuration not stated)	-5.47	0	0	0	0	-	37.4%	-8.9
CCc1nn2c(=O)c(S(=O)(=O)Nc3ccccc3)c(C)nc2s1	0	0	0	0	0	0	-	-
COc1cccc(N2CCN(C(=O)c3cc4c(=O)n(Cc5ccccc5)ccc4nc3C)CC2)c1	0	0	0	0	0	0	-	-
Cc1n[nH]c(=O)c2c(NC(=O)CSc3nc4ccccc4c(=O)n3C(C)C)oc(C)c12	-10	0	0	0	0	0	48%	0
O=S(=O)(NCc1csc(-c2cccs2)n1)c1ccc(Cl)cc1	-6.6	0	0	0	0	-	70%	0
CC1CCCN(C(=O)c2ccc(CNc3c(N4CCCCC4)c(=O)c3=O)cc2)C1 (configuration not stated)	0	0	0	0	0	-	-	-
O=C1OC2(CCCCC2)OC(=O)C1=CNc1ccc2c(c1)OCO2	0	0	0	0	0	-	-	-
C/C(CC(=O)Nc1ccc2c(c1)OCO2)=N\NC(=O)c1ccc(N)cc1	0	0	0	0	0	0	-	-
SMILES	CHT block	HSF-1 act	HSF1 inhib	PHOSPHO1 inh	CHT allo act	Hep lipid drop	CHT block conf	HEK293 CHT ctr
CN1C(=O)SC(Nc2ccccc2)C1=O (configuration not stated)	0	0	0	0	0	0	-	-
CCc1ccccc1NC(=O)C1CC(c2ccc(OC)cc2)=NO1 (configuration not stated)	-6.3	0	0	0	0	0	48%	0
COc1cc(-c2nn3c(C4CCCCC4)nnc3s2)cc(OC)c1OC	0	0	0	0	0	-	-	-
CC(C)(C)NC(=O)Cc1ccc(S(=O)(=O)N2CCCC2)s1	0	0	0	0	0	0	-	-
Clc1cccc(Cl)c1/C=N/Nc1c(Cl)cncc1Cl	0	0	0	0	0	0	-	-
Fc1ccc(CNc2ccc(N3CCN(Cc4ccccc4)CC3)cc2)cc1	0	0	0	0	0	0	0	0
O=C(CCCc1nc(-c2ccccc2)no1)NC1CCCCC1	0	0	0	0	0	0	-	-
CC1CCN(C(=O)NC(=O)c2ccc(Cl)cc2)CC1	0	0	0	0	0	0	-	-
CN(C)CCNC(=O)C(=O)NCC(c1ccc2c(c1)OCO2)N1CCN(c2ccc(F)cc2)CC1 (configuration not stated)	-5.5	0	0	0	0	0	45%	0
O=C(NC1CCCCC1)C(c1ccncc1)N(Cc1ccc(F)cc1)C(=O)c1ccccn1 (configuration not stated)	0	0	0	0	0	0	-	-
COc1ccc(S(=O)(=O)Nc2ccccc2-c2nc3ccccc3[nH]c2=O)cc1	0	0	0	0	0	0	-	-
CCOC(=O)C1=C(c2ccccc2)NC(SCC(=O)Nc2ccc(C)cc2)=C(C#N)C1c1ccco1 (configuration not stated)	0	0	0	0	0	0	-	-
Cc1ccc(-n2c(O)c(/C=N/Nc3ccc(S(=O)(=O)N4CCOCC4)cc3[N+](=O)[O-])c3ccccc3c2=O)c(C)c1	-5.1	0	0	0	0	0	27%	0
Cc1ccc(NC(=O)C2CCN(S(=O)(=O)c3cccc4nonc34)CC2)cc1	0	0	0	0	0	0	-	-
O=S(=O)(NC1CCN(Cc2ccccc2)CC1)c1ccc2ccccc2c1	-5.68	0	0	0	0	0	0	0
CCN(CC)CCCn1c2c(c(SCC(=O)Nc3ccc(OC(F)(F)F)cc3)nc1=O)CCC2	-12	0	0	-	0	-	38%	0
Cc1cc(C)c2nc(N3CCCN(C(=O)c4cnccn4)CC3)c(C#N)cc2c1	-5.2	0	0	0	0	-	37.8%	0
N#CCCn1cc(/C=C2\NC(=S)N(c3ccccc3)C2=O)c(-c2ccc(F)cc2)n1	-6.79	0	0	0	0	0	59.7%	0
CCCCNC(=O)c1cn(CC)c2ccc(S(=O)(=O)N3CCCCCC3)cc2c1=O	0	0	0	0	0	0	-	-
CC(C)CNC(=O)C1CCN(CC2CCCCC2)CC1	0	0	0	0	0	-	-	-
